ChEMBL document CHEMBL2396592, “Discovery of Dap-3 polymyxin analogues for the treatment of multidrug-resistant Gram-negative nosocomial infections” (J Med Chem, 2013)
In brackets after ≈: the same amount, converted by molar mass. Where a SMILES comes first, the peptide text is derived from it. Bridges are numbered along the chain shown (N, C = ends). [ ]: non-standard residue; d: D form. The star is where a group is joined. X7 = N#Cc1ccc(-c2cc(C(=O)*)ccc2Cl)cc1; X4 = O=C(c1ccnc(-c2ccc(Cl)cc2)c1)*; X5 = O=C(c1ccc(Cl)c(-c2ccccn2)c1)*; X9 = COc1ccc(-c2cc(C(=O)*)ccn2)cc1; 2Naphthoyl = O=C(c1ccc2ccccc2c1)*; X8 = N#Cc1cc(C(=O)*)ccc1-c1ccccc1; X2 = COc1ccc(C(=O)*)cc1-c1ccccc1; X1 = O=C(c1cnnc(-c2ccccc2)c1)*; X3 = O=C(c1cncc(-c2ccccc2)c1)*; X6 = CC[C@H](C)CCCCC(=O)*; Dab = NCC[C@H](N)C(=O)O; Dap = NC[C@H](N)C(=O)O

Experiments:
Pseudomonas aeruginosa [1] = assay: Bactericidal activity against polymyxin-resistant Pseudomonas aeruginosa clinical isolate 1646; assay type: functional
In short: (§1)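 Test strain PA-1646 is a P. aeruginosa isolate with a mutated PmrAB two-component system. The system is constitutively active, so the modified lipid A moiety is constantly expressed on the cell surface, giving a polymyxin-resistant phenotype.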

Acinetobacter baumannii [2] = assay: Antibacterial activity against polymyxin-resistant Acinetobacter baumannii clinical isolate 1649 assessed as growth inhibition by broth microdilution method; assay type: functional
Klebsiella pneumoniae = assay: Antibacterial activity against polymyxin-sensitive ESBL-positive Klebsiella pneumoniae clinical isolate 3700 assessed as growth inhibition by broth microdilution method; assay type: functional
Escherichia coli = assay: Antibacterial activity against polymyxin-sensitive Escherichia coli isolate 1 assessed as growth inhibition by broth microdilution method; assay type: functional
Acinetobacter baumannii [3] = assay: Antibacterial activity against polymyxin-sensitive Acinetobacter baumannii clinical isolate 3167 assessed as growth inhibition by broth microdilution method; assay type: functional
[4] = Cytotoxicity against human RPTEC after 24 hrs by LDH assay; assay type: cell-based; conditions: RPTEC cells, read-out: TC50
In short: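 Primary human renal proximal tubule epithelial cells in REGM (EGF, hydrocortisone, epinephrine, insulin, T3, transferrin, gentamycin/amphotericin-B, FBS). After 72 h of growth at 37 °C, 5% CO2, cells were exposed for 24 h to aqueous compound at 100, 67, 44, 30, 20 and 13 μM. LDH release into the supernatant was measured by kit and TC50 (μM) derived, with PMB and PMBN as controls.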

Pseudomonas aeruginosa [5] = assay: Antibacterial activity against polymyxin-resistant Pseudomonas aeruginosa clinical isolate 1646 assessed as growth inhibition by broth microdilution method; assay type: functional; in short: as §1
Pseudomonas aeruginosa [6] = assay: Antibacterial activity against polymyxin-sensitive Pseudomonas aeruginosa 1401 assessed as growth inhibition by broth microdilution method; assay type: functional
In short: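 CLSI broth microdilution MIC against P. aeruginosa 1401 (PA01) and 1402 (UC12120), the two strains used in the mouse thigh model.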

Acinetobacter baumannii [7] = assay: Bactericidal activity against polymyxin-resistant Acinetobacter baumannii clinical isolate 1649; assay type: functional

## CC(C)C[C@@H]1NC(=O)[C@@H](Cc2ccccc2)NC(=O)[C@H](CCN)NC(=O)[C@@H](NC(=O)[C@H](CN)NC(=O)[C@@H](NC(=O)[C@H](CCN)NC(=O)c2ccc3ccccc3c2)[C@@H](C)O)CCNC(=O)[C@H]([C@@H](C)O)NC(=O)[C@H](CCN)NC(=O)[C@H](CCN)NC1=O (2Naphthoyl-[Dab]T[Dap][Dab][Dab][dF]L[Dab][Dab]T; lactam 4-C)
Pseudomonas aeruginosa [1]
  MBC: 16 µg/mL (≈ 13.3 µM)
Acinetobacter baumannii [2]
  MIC: 2 µg/mL
Klebsiella pneumoniae
  MIC: 0.125 µg/mL
Escherichia coli
  MIC: 0.125 µg/mL
Acinetobacter baumannii [3]
  MIC: 0.25 µg/mL
[4]
  CC50 at 24 h: 51 µM
Pseudomonas aeruginosa [5]
  MIC: 4 µg/mL
Pseudomonas aeruginosa [6]
  MIC: 0.5 µg/mL
Acinetobacter baumannii [7]
  MBC: 2 µg/mL (≈ 1.66 µM)

## CC(C)C[C@@H]1NC(=O)[C@@H](Cc2ccccc2)NC(=O)[C@H](CCN)NC(=O)[C@@H](NC(=O)[C@H](CN)NC(=O)[C@@H](NC(=O)[C@H](CCN)NC(=O)c2cnnc(-c3ccccc3)c2)[C@@H](C)O)CCNC(=O)[C@H]([C@@H](C)O)NC(=O)[C@H](CCN)NC(=O)[C@H](CCN)NC1=O (X1-[Dab]T[Dap][Dab][Dab][dF]L[Dab][Dab]T; lactam 4-C)
Pseudomonas aeruginosa [1]
  MBC: 8 µg/mL (≈ 6.5 µM)
Acinetobacter baumannii [2]
  MIC: 2 µg/mL
Klebsiella pneumoniae
  MIC: 0.125 µg/mL
Escherichia coli
  MIC: 0.125 µg/mL
Acinetobacter baumannii [3]
  MIC: 0.25 µg/mL
[4]
  CC50 at 24 h: 84 µM
Pseudomonas aeruginosa [5]
  MIC: 2 µg/mL
Pseudomonas aeruginosa [6]
  MIC: 0.25 µg/mL
Acinetobacter baumannii [7]
  MBC: 4 µg/mL (≈ 3.25 µM)

## COc1ccc(C(=O)N[C@@H](CCN)C(=O)N[C@H](C(=O)N[C@@H](CN)C(=O)N[C@H]2CCNC(=O)[C@H]([C@@H](C)O)NC(=O)[C@H](CCN)NC(=O)[C@H](CCN)NC(=O)[C@H](CC(C)C)NC(=O)[C@@H](Cc3ccccc3)NC(=O)[C@H](CCN)NC2=O)[C@@H](C)O)cc1-c1ccccc1 (X2-[Dab]T[Dap][Dab][Dab][dF]L[Dab][Dab]T; lactam 4-C)
Pseudomonas aeruginosa [1]
  MBC: 2 µg/mL (≈ 1.59 µM)
Acinetobacter baumannii [2]
  MIC: 2 µg/mL
Klebsiella pneumoniae
  MIC: 0.25 µg/mL
Escherichia coli
  MIC: 0.25 µg/mL
Acinetobacter baumannii [3]
  MIC: 0.5 µg/mL
[4]
  CC50 at 24 h: 27 µM
Pseudomonas aeruginosa [5]
  MIC: 1 µg/mL
Pseudomonas aeruginosa [6]
  MIC: 0.5 µg/mL
Acinetobacter baumannii [7]
  MBC: 2 µg/mL (≈ 1.59 µM)

## CC(C)C[C@@H]1NC(=O)[C@@H](Cc2ccccc2)NC(=O)[C@H](CCN)NC(=O)[C@@H](NC(=O)[C@H](CN)NC(=O)[C@@H](NC(=O)[C@H](CCN)NC(=O)c2cncc(-c3ccccc3)c2)[C@@H](C)O)CCNC(=O)[C@H]([C@@H](C)O)NC(=O)[C@H](CCN)NC(=O)[C@H](CCN)NC1=O (X3-[Dab]T[Dap][Dab][Dab][dF]L[Dab][Dab]T; lactam 4-C)
Pseudomonas aeruginosa [1]
  MBC: 4 µg/mL (≈ 3.25 µM)
Acinetobacter baumannii [2]
  MIC: 4 µg/mL
Klebsiella pneumoniae
  MIC: 0.25 µg/mL
Escherichia coli
  MIC: 0.125 µg/mL
Acinetobacter baumannii [3]
  MIC: 0.25 µg/mL
[4]
  CC50 at 24 h: 56 µM
Pseudomonas aeruginosa [5]
  MIC: 2 µg/mL
Pseudomonas aeruginosa [6]
  MIC: 0.5 µg/mL
Acinetobacter baumannii [7]
  MBC: 4 µg/mL (≈ 3.25 µM)

## CC(C)C[C@@H]1NC(=O)[C@@H](Cc2ccccc2)NC(=O)[C@H](CCN)NC(=O)[C@@H](NC(=O)[C@H](CN)NC(=O)[C@@H](NC(=O)[C@H](CCN)NC(=O)c2ccnc(-c3ccc(Cl)cc3)c2)[C@@H](C)O)CCNC(=O)[C@H]([C@@H](C)O)NC(=O)[C@H](CCN)NC(=O)[C@H](CCN)NC1=O (X4-[Dab]T[Dap][Dab][Dab][dF]L[Dab][Dab]T; lactam 4-C)
Pseudomonas aeruginosa [1]
  MBC: 1 µg/mL (≈ 0.791 µM)
Acinetobacter baumannii [2]
  MIC: 1 µg/mL
Klebsiella pneumoniae
  MIC: 0.25 µg/mL
Escherichia coli
  MIC: 0.25 µg/mL
Acinetobacter baumannii [3]
  MIC: 0.25 µg/mL
[4]
  CC50 at 24 h: 30 µM
Pseudomonas aeruginosa [5]
  MIC: 1 µg/mL
Pseudomonas aeruginosa [6]
  MIC: 0.5 µg/mL
Acinetobacter baumannii [7]
  MBC: 1 µg/mL (≈ 0.791 µM)

## CC(C)C[C@@H]1NC(=O)[C@@H](Cc2ccccc2)NC(=O)[C@H](CCN)NC(=O)[C@@H](NC(=O)[C@H](CN)NC(=O)[C@@H](NC(=O)[C@H](CCN)NC(=O)c2ccc(Cl)c(-c3ccccn3)c2)[C@@H](C)O)CCNC(=O)[C@H]([C@@H](C)O)NC(=O)[C@H](CCN)NC(=O)[C@H](CCN)NC1=O (X5-[Dab]T[Dap][Dab][Dab][dF]L[Dab][Dab]T; lactam 4-C)
Pseudomonas aeruginosa [1]
  MBC: 16 µg/mL (≈ 12.6 µM)
Acinetobacter baumannii [2]
  MIC: 4 µg/mL
Klebsiella pneumoniae
  MIC: 0.25 µg/mL
Escherichia coli
  MIC: 0.25 µg/mL
Acinetobacter baumannii [3]
  MIC: 0.25 µg/mL
[4]
  CC50 at 24 h: 72 µM
Pseudomonas aeruginosa [5]
  MIC: 4 µg/mL
Pseudomonas aeruginosa [6]
  MIC: 1 µg/mL
Acinetobacter baumannii [7]
  MBC: 4 µg/mL (≈ 3.16 µM)

## CC[C@H](C)CCCCC(=O)N[C@@H](CCN)C(=O)N[C@H](C(=O)N[C@@H](CCN)C(=O)N[C@H]1CCNC(=O)[C@H]([C@@H](C)O)NC(=O)[C@H](CCN)NC(=O)[C@H](CCN)NC(=O)[C@H](CC(C)C)NC(=O)[C@@H](Cc2ccccc2)NC(=O)[C@H](CCN)NC1=O)[C@@H](C)O (X6-[Dab]T[Dab][Dab][Dab][dF]L[Dab][Dab]T; lactam 4-C)
Pseudomonas aeruginosa [1]
  MBC: 16 µg/mL (≈ 13.3 µM)
Acinetobacter baumannii [2]
  MIC: 4 µg/mL
Klebsiella pneumoniae
  MIC: 0.5 µg/mL
Escherichia coli
  MIC: 0.125 µg/mL
Acinetobacter baumannii [3]
  MIC: 0.25 µg/mL
[4]
  CC50 at 24 h: 27 µM
Pseudomonas aeruginosa [5]
  MIC: 4 µg/mL
Pseudomonas aeruginosa [6]
  MIC: 0.5 µg/mL
Acinetobacter baumannii [7]
  MBC: 4 µg/mL (≈ 3.32 µM)

## CC[C@H](C)CCCCC(=O)N[C@@H](CCN)C(=O)N[C@H](C(=O)N[C@@H](CN)C(=O)N[C@H]1CCNC(=O)[C@H]([C@@H](C)O)NC(=O)[C@H](CCN)NC(=O)[C@H](CCN)NC(=O)[C@H](CC(C)C)NC(=O)[C@@H](Cc2ccccc2)NC(=O)[C@H](CCN)NC1=O)[C@@H](C)O (X6-[Dab]T[Dap][Dab][Dab][dF]L[Dab][Dab]T; lactam 4-C)
Pseudomonas aeruginosa [1]
  MBC: 2 µg/mL (≈ 1.68 µM)
Acinetobacter baumannii [2]
  MIC: 4 µg/mL
Klebsiella pneumoniae
  MIC: 0.125 µg/mL
Escherichia coli
  MIC: 0.125 µg/mL
Acinetobacter baumannii [3]
  MIC: 0.125 µg/mL
[4]
  CC50 at 24 h: 72 µM
Pseudomonas aeruginosa [5]
  MIC: 1 µg/mL
Pseudomonas aeruginosa [6]
  MIC: 0.5 µg/mL
Acinetobacter baumannii [7]
  MBC: 4 µg/mL (≈ 3.36 µM)

## CC(C)C[C@@H]1NC(=O)[C@@H](Cc2ccccc2)NC(=O)[C@H](CCN)NC(=O)[C@@H](NC(=O)[C@H](CN)NC(=O)[C@@H](NC(=O)[C@H](CCN)NC(=O)c2ccc(Cl)c(-c3ccc(C#N)cc3)c2)[C@@H](C)O)CCNC(=O)[C@H]([C@@H](C)O)NC(=O)[C@H](CCN)NC(=O)[C@H](CCN)NC1=O (X7-[Dab]T[Dap][Dab][Dab][dF]L[Dab][Dab]T; lactam 4-C)
Pseudomonas aeruginosa [1]
  MBC: 4 µg/mL (≈ 3.1 µM)
Acinetobacter baumannii [2]
  MIC: 4 µg/mL
Klebsiella pneumoniae
  MIC: 0.5 µg/mL
Escherichia coli
  MIC: 0.5 µg/mL
Acinetobacter baumannii [3]
  MIC: 0.5 µg/mL
[4]
  CC50 at 24 h: 20 µM
Pseudomonas aeruginosa [5]
  MIC: 1 µg/mL
Pseudomonas aeruginosa [6]
  MIC: 1 µg/mL
Acinetobacter baumannii [7]
  MBC: 4 µg/mL (≈ 3.1 µM)

## CC(C)C[C@@H]1NC(=O)[C@@H](Cc2ccccc2)NC(=O)[C@H](CCN)NC(=O)[C@@H](NC(=O)[C@H](CN)NC(=O)[C@@H](NC(=O)[C@H](CCN)NC(=O)c2ccc(-c3ccccc3)c(C#N)c2)[C@@H](C)O)CCNC(=O)[C@H]([C@@H](C)O)NC(=O)[C@H](CCN)NC(=O)[C@H](CCN)NC1=O (X8-[Dab]T[Dap][Dab][Dab][dF]L[Dab][Dab]T; lactam 4-C)
Pseudomonas aeruginosa [1]
  MBC: 4 µg/mL (≈ 3.19 µM)
Acinetobacter baumannii [2]
  MIC: 1 µg/mL
Klebsiella pneumoniae
  MIC: 0.5 µg/mL
Escherichia coli
  MIC: 0.5 µg/mL
Acinetobacter baumannii [3]
  MIC: 0.25 µg/mL
[4]
  CC50 at 24 h: 32 µM
Pseudomonas aeruginosa [5]
  MIC: 2 µg/mL
Pseudomonas aeruginosa [6]
  MIC: 1 µg/mL
Acinetobacter baumannii [7]
  MBC: 1 µg/mL (≈ 0.797 µM)

## COc1ccc(-c2cc(C(=O)N[C@@H](CCN)C(=O)N[C@H](C(=O)N[C@@H](CN)C(=O)N[C@H]3CCNC(=O)[C@H]([C@@H](C)O)NC(=O)[C@H](CCN)NC(=O)[C@H](CCN)NC(=O)[C@H](CC(C)C)NC(=O)[C@@H](Cc4ccccc4)NC(=O)[C@H](CCN)NC3=O)[C@@H](C)O)ccn2)cc1 (X9-[Dab]T[Dap][Dab][Dab][dF]L[Dab][Dab]T; lactam 4-C)
Pseudomonas aeruginosa [1]
  MBC: 8 µg/mL (≈ 6.35 µM)
Acinetobacter baumannii [2]
  MIC: 2 µg/mL
Klebsiella pneumoniae
  MIC: 0.25 µg/mL
Escherichia coli
  MIC: 0.25 µg/mL
Acinetobacter baumannii [3]
  MIC: 0.25 µg/mL
[4]
  CC50 at 24 h: 78 µM
Pseudomonas aeruginosa [5]
  MIC: 2 µg/mL
Pseudomonas aeruginosa [6]
  MIC: 0.5 µg/mL
Acinetobacter baumannii [7]
  MBC: 2 µg/mL (≈ 1.59 µM)
